Compound activity: PubChem, several laboratories
CHT PAM – human CHT allosteric activation; Q9GZV3; CHT-expressing cells, membrane potential dye, choline EC20; hits give high values; LV-AA mutant CHT in HEK293 cells; B-score at 10 µM; 310,000 tested, 0.49% active; AID 488977;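 active means initial fluorescence not abnormally high and integrated response B-score, plate-corrected, over 3 SD above library mean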
CHT block – inhibitors of human choline transporter CHT | 310,000 tested, 0.86% active | B-score at 10 µM | CHT-expressing cells, membrane potential dye, choline response; hits give low values | Q9GZV3;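 active means B-score over 3 SD under the library average, and starting fluorescence ratio not unusually high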;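 further: choline stimulus applied at its EC90 after an EC20 pre-addition; B-score computed on integrated fluorescence ratio after choline addition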
procasp3 activ – activates human procaspase-3; activation, % at 8.5 µM; recombinant procaspase-3 D3A, Ac-DEVD-pNA absorbance 405 nm; 330,000 tested, 0.11% active; P42574;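 active means activation above the mean of all tested compounds plus 3 SD, cut at about 21% in these data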
Target sequence (P42574 whole entry D9A/D28A/D175A): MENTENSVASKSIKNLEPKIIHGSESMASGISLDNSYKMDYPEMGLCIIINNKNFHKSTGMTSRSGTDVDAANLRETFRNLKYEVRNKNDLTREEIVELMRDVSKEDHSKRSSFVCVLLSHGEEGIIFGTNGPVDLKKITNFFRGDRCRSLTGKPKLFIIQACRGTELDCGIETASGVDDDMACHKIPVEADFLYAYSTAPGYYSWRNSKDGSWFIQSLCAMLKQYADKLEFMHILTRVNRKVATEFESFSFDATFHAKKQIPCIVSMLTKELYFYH
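Assay system: Autoprocessing-dead procaspase-3 D3A mutant enzyme; also added: Ac-DEVD-pNA; doses: one concentration, 8.5 µM nominal, 0.8% DMSO; times: 1 h compound preincubation, 2 h substrate hydrolysis at 25 °C; technique: 405 nm absorbance of p-nitroaniline, reads at 0 and 120 min; measure: % activation between DMSO and enzyme-spiked controls; repeats: single replicate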
proCasp7 act – activates human procaspase-7, counter-screen for procaspase-3 activators; recombinant procaspase-7, Ac-DEVD-pNA absorbance 405 nm; D23A/D198A/D206A triple mutant, cannot self-cleave; scale: DMSO 0, 5 µM enzyme 100; AID 463210; activation, % at 8.5 µM; 330,000 tested, 0.093% active;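 active means percent activation above the screen-wide mean plus 3 SD, cut at about 25% in these data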
Target sequence (P55210 whole entry D23A/D198A/D206A): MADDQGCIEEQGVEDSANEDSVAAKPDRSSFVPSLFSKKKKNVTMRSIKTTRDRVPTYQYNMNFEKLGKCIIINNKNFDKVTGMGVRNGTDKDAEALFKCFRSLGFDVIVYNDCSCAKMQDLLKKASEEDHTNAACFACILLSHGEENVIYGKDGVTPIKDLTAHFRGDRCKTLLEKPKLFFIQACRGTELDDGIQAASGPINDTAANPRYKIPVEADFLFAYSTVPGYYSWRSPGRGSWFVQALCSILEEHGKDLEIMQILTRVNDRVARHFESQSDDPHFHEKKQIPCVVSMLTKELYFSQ
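System: Procaspase-7 triple mutant (PC-7 D3A); measure: % activation from two-timepoint absorbance difference, scaled to controls; times: 1 h compound preincubation, 2 h substrate cleavage, 25 °C; also added: Ac-DEVD-pNA substrate, 400 µM as added; measured by: Epi-absorbance of released pNA at 405 nm, two timepoints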
CHT activ conf – confirmation of human choline transporter (CHT) activators | shares compounds with CHT PAM | CHT-expressing cells, membrane potential dye fluorescence (FDSS); % of choline EC20–EC90 response window; HEK293 expressing CHT LV-AA mutant; choline added at its EC20 | activation, % at 10 µM | 2,500 tested, 91% active;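 active means primary screen active, with duplicate mean activation above negative control mean plus 3 SD, cut at about 11% in these data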
HEK293 MP dye – CHT activator counter-screen hit in parental HEK293 cells; AID 623908; membrane potential dye fluorescence (FDSS); measured after EC20 choline addition; ratio readout change at 10 µM, hits read low; shares compounds with CHT PAM; 2,500 tested, 62% active;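 active means duplicate-averaged ratio beyond 3 SD from buffer wells, up or down, though filed actives are nearly all decreases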
A number is an active result; - = inactive; . = no result given. An excerpt weighted towards active compounds, which were near 1.3% of everything screened.

SMILES	CHT PAM	CHT block	procasp3 activ	proCasp7 act	CHT activ conf	HEK293 MP dye
COC(=O)C1=C(C)N(Cc2ccccc2)C(=NCC(C)C)N[C@H]1c1ccccc1	-	-	-	-	35	-
Cc1nnc(C)c2c(C)n(-c3ccc4ncccc4c3)c(C)c12	-	-	-	-	41	-46
Nc1ncnc2c1ncn2[C@@H]1O[C@H](CNC(=O)[C@@H]2CCC(=O)N2)[C@@H](O)[C@H]1O	.	.	-	-	.	.
Cc1oc2cc3oc(=O)c(CCC(=O)NCc4ccccn4)c(C)c3cc2c1C	-	-	-	-	.	.
Cc1cccn2c(CN3CCNC(=O)CC3)c(C(=O)N(C)CCc3ccccc3)nc12	-	-	-	-	-	-
C[n+]1ccc(C(=O)NCCC[N+](C)(C)C)cc1/C=N/O	7.3	-	-	-	44	-31
c1ccc(C[n+]2cccc3c4ccccc4ccc32)cc1	6.4	-	-	-	77	-75
O=C(Nc1sc2c(c1C(=O)O)CCCC2)c1cccs1	-	-	-	-	.	.
O=C(Nc1nc(-c2cccs2)c(-c2ccccc2)s1)c1ccco1	-	-	-	-	.	.
Cc1cc(C)cc(-n2c(C)c3c(C)nnc(C)c3c2C)c1	-	-	-	-	43	-28
Nc1c(C(=O)NCc2ccccc2)c2nc3ccccc3nc2n1-c1ccc2c(c1)OCO2	-	-	-	-	.	.
CCCCNC(=S)NC(=O)c1ccc([N+](=O)[O-])cc1	-	-	-	-	.	.
Cc1ccc(C)c(NS(=O)(=O)c2cc(C(=O)NCc3ccccn3)ccc2C)c1	-	-	-	-	.	.
Cc1cc(Nc2cccc([N+](=O)[O-])c2)c2cccc(C)c2n1	-	-	-	-	42	-52
Cc1ccc(C(=O)N/N=C\c2ccccn2)cn1	-	-	-	-	40	-38
CCCCn1c(N)c(N(CC(C)C)C(=O)c2ccc(-c3ccc([N+](=O)[O-])cc3)o2)c(=O)[nH]c1=O	-	-	-	-	.	.
[N-]=[N+]=NC[C@H](Cc1ccccc1)N1CC[C@@H](O)CCC1=O	-	-	-	-	.	.
CNC(=O)/C(C#N)=C/c1c(N2CCN(c3cccc(Cl)c3)CC2)nc2c(C)cccn2c1=O	-	-	-	-	.	.
Cc1ccn2c(NC(=O)c3ccccc3)c(-c3ccccc3)nc2c1	-	-	-	-	30	-48
CCNS(=O)(=O)c1ccc(CCC(=O)Nc2ccc3c(c2)OCCO3)cc1	-	-	-	-	.	.
O=[N+]([O-])c1ccc(C[n+]2cccc3ccccc32)cc1	8.1	-	-	-	47	-46
Fc1ccccc1C1c2[nH]c3ccccc3c2CCN1Cc1cccn1-c1ncccn1 (stereo unspecified)	-	-	-	-	.	.
Cc1cc(OC(C)C(=O)NCCCn2ccnc2)c2c(C)cc(=O)oc2c1 (stereo unspecified)	-	-	-	-	45	-39
CCCNCC(O)Cn1c2ccccc2n2c(=O)cc(C)c(C#N)c12 (stereo unspecified)	-	-	-	-	46	-41
Cc1cccc(C)c1OCC(=O)Nc1cccc(-c2nnc(-c3ccccc3)o2)c1	-	-	-	-	29	-
SMILES	CHT PAM	CHT block	procasp3 activ	proCasp7 act	CHT activ conf	HEK293 MP dye
C=CCn1c(CSc2nc3ccccc3s2)nnc1SCC(=O)NCc1cccnc1	-	-	-	-	.	.
CCOC(=O)/C(C#N)=C/c1c(N2CCN(CC)CC2)nc2c(C)cccn2c1=O	-	-	-	-	52	-50
COC(=O)c1ccc(OC(=O)C2CSC3(C)CCC(=O)N23)cc1 (stereo unspecified)	-	-	-	-	.	.
COc1ccc2c(c1)CCCN2C(N)=Nc1ccc(Cl)cc1	6.3	-	-	-	16	-
CCCc1nnc(NC(=O)C(CC)OC(=O)c2cc(C)nc3ccccc23)s1 (stereo unspecified)	6.3	-	-	-	22	-
CCn1ccnc1CNC(=O)c1cc(COc2ccc(F)cc2F)on1	-	-	-	-	.	.
Cc1ccc(CNS(=O)(=O)c2ccc3c(c2)OCCO3)cc1	-	-	-	-	.	.
Cc1ccc(Cn2c(SCCN3CCCCC3)nc3c2c(=O)n(C)c(=O)n3C)cc1	-	-	-	-	49	-44
CCN1CCN(c2nc3c(C)cccn3c(=O)c2/C=C(\C#N)C(=O)NC)CC1	9.1	-	-	-	47	-45
O=[N+]([O-])c1ccc(O)c(C=Nc2ccc3c(c2)OCCO3)c1	-	-	-	-	.	.
O=C(NC1CCCC1)C(c1ccc(O)cc1)N(CC1CCCO1)C(=O)C1COc2ccccc2O1 (stereo unspecified)	-	-	-	-	.	.
O=C(NC1CCCC1)c1cc(-c2ccc(Cl)cc2)on1	-	-	-	-	.	.
O=C1c2cccc([N+](=O)[O-])c2C(=O)N1CCO	-	-	-	-	.	.
CC(C)C(=O)N1CCN(c2cc(N3CCN(C)CC3)c(F)cc2[N+](=O)[O-])CC1	7.9	-	-	-	45	-49
O=C(CN1CCN(S(=O)(=O)c2cccc(F)c2)CC1)Nc1ccnn1C1CCCC1	.	.	-	-	.	.
C/C(=N\NC(=O)c1ccc(OC2CCCC2)cc1)c1ccc(O)cc1	-	-	-	-	.	.
O=[N+]([O-])c1ccc(C[n+]2cccc3ccc4cccnc4c32)cc1	-	-	-	-	.	.
COc1ccc(OC)c(/C=N/NC(=O)c2c(C)nc3ccc(C)cn23)c1	-	-	-	-	.	.
Cc1cc(/C=N\NC(=O)CC(=O)NC2CCCCC2)c(C)n1-c1cccc(Cl)c1Cl	12	-	-	-	23	-
O=C(NC1CCCCCC1)C1CCN(C(=O)c2cccc(Cl)c2)CC1	-	-	-	-	.	.
O=C(O)CC(C(=O)Nc1ccc(Cl)cc1)N1CCCCCC1 (stereo unspecified)	-	-	-	-	.	.
Cc1ccc(C)c(N2CCN(C(=O)CCc3nc(-c4ccc(F)cc4)no3)CC2)c1	.	.	-	-	.	.
CCN1CCCC(NC(=O)c2cc([N+](=O)[O-])ccc2OC)C1 (stereo unspecified)	7.3	-	-	-	36	-35
CCCCN(C)C(=O)c1nc2ccccn2c1CN1CCN(C/C=C/c2ccccc2)CC1	-	-	-	-	.	.
COc1ccccc1CN1CCC(CNS(=O)(=O)c2cc(-c3onc(C)c3C)ccc2OC)CC1	-	-	-	-	39	-48
COc1cc(CNc2ccc(N3CCCC3)cc2)ccc1OCc1ccccc1	-	-	-	-	.	.
CCn1c(/C=C/Nc2ccccc2)[n+](CC)c2cc(Cl)c(Cl)cc21	7	-	-	-	33	-37
